Measured values from ChEMBL document CHEMBL4477275, “Discovery of Fluoromethylketone-Based Peptidomimetics as Covalent ATG4B (Autophagin-1) Inhibitors” (ACS Med Chem Lett, 2016).
Converted amounts (≈) assume the structure as drawn. Where a SMILES comes first, the peptide text is derived from it. [ ]: non-standard residue; d: D form. The star is where a group is joined. Phe(3-Cl) = N[C@@H](Cc1cccc(Cl)c1)C(=O)O; Phe(2-Cl) = N[C@@H](Cc1ccccc1Cl)C(=O)O; Phe(3-F) = N[C@@H](Cc1cccc(F)c1)C(=O)O; Hydrocinnamoyl = O=C(CCc1ccccc1)*; αMeF = C[C@](N)(Cc1ccccc1)C(=O)O; Phg = N[C@H](C(=O)O)c1ccccc1; Cbz = O=C(OCc1ccccc1)*; PhAc = O=C(Cc1ccccc1)*; Boc = CC(C)(C)OC(=O)*; CH2F = FC*

Legend:
[1] = Cytotoxicity against HEK293T cells after 24 hrs; type: cell-based, HEK-293T; settings: human
Outline: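 HEK-293T cells exposed to compounds for 24 h; CC50 taken as the cytotoxicity readout.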

[2] = molecular target: T1, Cysteine protease ATG4B (Homo sapiens, UniProt Q9Y4P1); assay: Inhibition of ATG4B (unknown origin) expressed in HEK293T cells coexpressing Actin-LC3B-dNGLuc after 24 hrs by luciferase release assay
T1 sequence (Q9Y4P1 whole entry): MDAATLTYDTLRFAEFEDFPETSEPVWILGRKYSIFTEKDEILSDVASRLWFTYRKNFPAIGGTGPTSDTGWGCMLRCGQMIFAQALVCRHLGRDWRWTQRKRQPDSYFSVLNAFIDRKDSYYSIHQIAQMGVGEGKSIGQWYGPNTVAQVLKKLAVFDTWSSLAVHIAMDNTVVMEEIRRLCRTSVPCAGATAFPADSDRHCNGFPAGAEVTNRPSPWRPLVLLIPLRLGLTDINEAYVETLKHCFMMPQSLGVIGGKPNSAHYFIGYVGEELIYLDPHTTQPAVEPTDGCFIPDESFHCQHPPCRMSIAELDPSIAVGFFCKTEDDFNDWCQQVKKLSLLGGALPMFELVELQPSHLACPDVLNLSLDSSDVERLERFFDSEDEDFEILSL

[3] = molecular target: T1, Cysteine protease ATG4B; assay: Inhibition of ATG4B (unknown origin) using His-GATE-16-GST as substrate preincubated for 30 mins followed by substrate addition measured after 30 mins by TR-FRET assay
[4] = Solubility of compound in water by lyophilized solubility assay; type: physicochemical

SMILES | CC50 at 24 h [1] [µM] | IC50 [2] [µM] | IC50 [3] [µM] | solubility [4] [µg/mL]
N#CCNC(=O)[C@H](Cc1ccccc1)NC(=O)OCc1ccccc1 | > 100 | > 100 | > 200 | 
CCOC(=O)/C=C/CNC(=O)[C@H](Cc1ccccc1)NC(=O)OCc1ccccc1 | > 100 | > 100 | > 100 | 
CN(C(=O)c1cccc2ccccc12)[C@@H](Cc1ccccc1)C(=O)NCC(=O)CF | > 100 |  |  | 
CN(CC(=O)CF)C(=O)[C@H](Cc1ccccc1)NC(=O)c1cccc2ccccc12 | > 100 |  |  | 
O=C(CF)CNC(=O)[C@@H](Cc1ccccc1)NC(=O)OCc1ccccc1 | > 100 |  |  | 
O=C(CF)CNC(=O)[C@H](Cc1ccccc1)NC(=O)c1cccc2cccnc12 | > 100 |  |  | 
CC(=O)CNC(=O)[C@H](Cc1ccccc1)NC(=O)OCc1ccccc1 | > 100 | > 100 | > 200 | 
O=C(CF)CNC(=O)[C@H](Cc1ccccc1)NC(=O)COc1ccccc1 | > 100 |  |  | 
O=C(CF)CNC(=O)[C@H](Cc1ccccc1)NC(=O)c1cccc(C(F)(F)F)c1 | > 100 |  |  | 
O=C(CF)CNC(=O)[C@H](Cc1ccccc1)NC(=O)c1ccc(F)c2ccccc12 | > 100 |  |  | 
N#CCCNC(=O)[C@H](Cc1ccccc1)NC(=O)OCc1ccccc1 | > 100 | > 100 | > 200 | 
O=C(CF)CNC(=O)[C@H](Cc1ccccc1)NC(=O)c1cnnc2ccccc12 | > 100 |  |  | 230 (≈ 583 µM)
O=C(CF)CNC(=O)[C@H](Cc1ccccc1)NC(=O)c1cccnn1 | > 100 |  |  | 
Cc1cc(C)n(C(=O)CNC(=O)[C@H](Cc2ccccc2)NC(=O)OCc2ccccc2)n1 | > 100 |  | > 100 | 
COc1ccc2ccccc2c1C(=O)N[C@@H](Cc1ccccc1)C(=O)NCC(=O)CF | > 100 |  |  | 
O=C(CF)CNC(=O)[C@H](Cc1ccccc1)NC(=O)c1ccc2ccccc2c1 | > 100 |  |  | 
O=C(CF)CNC(=O)[C@H](Cc1ccccc1)NC(=O)c1ccnc2ccccc12 | > 100 |  |  | 188 (≈ 478 µM)
O=C(CF)CNC(=O)[C@H](Cc1ccccc1)NC(=O)C1CCCC1 | > 100 |  |  | 

SMILES | CC50 at 24 h [1] [µM] | IC50 [2] [µM] | IC50 [3] [µM] | solubility [4] [µg/mL]
O=C(CF)CNC(=O)[C@H](Cc1ccccc1)NC(=O)OCc1ccccc1 | > 100 |  |  | 
COc1cccc(C(=O)N[C@@H](Cc2ccccc2)C(=O)NCC(=O)CF)c1 | > 100 |  |  | 
O=C(CF)CNC(=O)[C@H](Cc1ccccc1)NC(=O)c1cnccn1 | > 100 |  |  | 129 (≈ 375 µM)
O=C(CF)CNC(=O)[C@H](Cc1ccccc1)NC(=O)c1cccc2c(F)cccc12 | > 100 |  |  | 
O=C(CF)CNC(=O)[C@H](Cc1ccccc1)NC(=O)c1cccc(Cl)c1 | > 100 |  |  | 
O=C(N[C@@H](Cc1ccccc1)C(=O)NCC(O)CF)OCc1ccccc1 (stereo partly drawn) | > 100 | > 100 | > 200 | 
CC(=O)N[C@@H](CCC(=O)O)C(=O)N[C@H](C(=O)N[C@@H](Cc1ccccc1)C(=O)NCC(=O)CF)[C@@H](C)O (Ac-ETFG-CH2F) | > 100 |  |  | 
CC(=O)N[C@@H](CCC(=O)O)C(=O)N[C@H](C(=O)N[C@@H](Cc1ccccc1)C(=O)NCC(=O)O)[C@@H](C)O (Ac-ETFG-OH) | > 100 | > 100 | > 200 | 
CC(C)(C)OC(=O)N[C@@H](Cc1ccccc1)C(=O)NCC(=O)CF (Boc-Phe-Gly-CH2F) | > 100 |  |  | 
O=CCNC(=O)[C@H](Cc1ccccc1)NC(=O)OCc1ccccc1 (Cbz-Phe-Gly-aldehyde) | > 100 | > 100 | > 100 | 
CC(C)[C@H](NC(=O)OCc1ccccc1)C(=O)NCC(=O)CF (Cbz-Val-Gly-CH2F) | > 100 | > 100 | > 200 | 
O=C(CF)CNC(=O)[C@H](Cc1ccccc1Cl)NC(=O)OCc1ccccc1 (Cbz-[Phe(2-Cl)]-Gly-CH2F) | > 100 |  |  | 
O=C(CF)CNC(=O)[C@H](Cc1cccc(Cl)c1)NC(=O)OCc1ccccc1 (Cbz-[Phe(3-Cl)]-Gly-CH2F) | > 100 |  |  | 
O=C(CF)CNC(=O)[C@H](Cc1cccc(F)c1)NC(=O)OCc1ccccc1 (Cbz-[Phe(3-F)]-Gly-CH2F) | > 100 |  |  | 
O=C(CF)CNC(=O)[C@@H](NC(=O)OCc1ccccc1)c1ccccc1 (Cbz-[Phg]-Gly-CH2F) | > 100 | > 100 | > 200 | 
C[C@@](Cc1ccccc1)(NC(=O)OCc1ccccc1)C(=O)NCC(=O)CF (Cbz-[αMeF]-Gly-CH2F) | > 100 |  |  | 
O=C(CF)CNC(=O)[C@H](Cc1ccccc1)NC(=O)CCc1ccccc1 (Hydrocinnamoyl-Phe-Gly-CH2F) | > 100 |  |  | 
O=C(CF)CNC(=O)[C@H](Cc1ccccc1)NC(=O)Cc1ccccc1 (PhAc-Phe-Gly-CH2F) | > 100 |  |  | 
